Key:
[1] = target: Adenosylhomocysteinase (Homo sapiens, UniProt P23526); assay: Inhibition of human placental SAH hydrolase expressed in Escherichia coli JM109 using SAH as substrate preincubated for 10 mins followed by SAH addition and measured after 20 mins by […] reagent-based spectrophotometric method
[2] = […]; assay type: cell-based; conditions: Middle East respiratory syndrome-related coronavirus, EMC/2012, Vero, 72 h
[3] = system: Vero; assay: Cytotoxicity against African green monkey Vero cells assessed as reduction in cell viability measured after 72 hrs by MTS assay; assay type: cell-based; conditions: chlorocebus sabaeus
Outline: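 Uninfected Vero cells (20 000/well) were incubated with compound for 72 h, alongside MERS-CoV assays. Viability by MTS for 2–2.5 h, formaldehyde fixation, then A495 relative to untreated controls. Eight concentrations, quadruplicate; CC50 from nonlinear regression.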

[4] = […]; design: species or system SARS coronavirus Frankfurt 1; conditions: Severe acute respiratory syndrome-related coronavirus, Vero C1008, 72 h
[5] = (§1) Cytotoxicity against African green monkey Vero E6 cells assessed as reduction in cell viability measured after 72 hrs by MTS assay; assay type: cell-based, Vero C1008; conditions: chlorocebus sabaeus, Vero E6 cells (Vero C1008)
Outline: (§2)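 Uninfected Vero E6 cells (10 000/well) were exposed to compound for 72 h, in parallel with SARS-CoV CPE assays. Eight concentrations in quadruplicate; CC50 by nonlinear regression.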

[6] = system: Vero; assay: Cytotoxicity against African green monkey Vero cells assessed as reduction in cell viability measured after 96 hrs by MTS assay; assay type: cell-based; conditions: chlorocebus sabaeus
Outline: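 Uninfected Vero CCL81 cells (5000/well) were treated for 96 h in parallel with ZIKV CPE assays. Eight concentrations, quadruplicate; CC50 by nonlinear regression.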

[7] = […] CHIKV LS3 infected in African green monkey Vero E6 cells assessed as reduction in virus-induced cytopathic effect measured after 96 hrs post-infection by MTS assay; conditions: Chikungunya virus, LS3, Vero C1008, 96 h
[8] = Selectivity index, ratio of CC50 for African green monkey Vero E6 cells to EC50 for inhibition of RNA-dependent RNA polymerase in SARS-CoV Frankfurt1 infected in African green monkey Vero E6 cells assessed as reduction in virus-induced cytopathic effect; assay type: toxicity, Vero C1008; conditions: read-out: Ratio CC50/EC50
[9] = Selectivity index, ratio of CC50 for African green monkey Vero cells to EC50 for inhibition of RNA-dependent RNA polymerase in ZIKV SL0612 infected in African green monkey Vero cells assessed as reduction in virus-induced cytopathic effect; assay type: toxicity; conditions: read-out: Ratio CC50/EC50
Outline: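 Vero CCL81 cells (5000/well) received ZIKV at MOI 0.05 in compound-containing infection medium. MTS was read at 96 hpi (A495, relative to uninfected), with uninfected cells run in parallel for CC50. Eight concentrations, quadruplicate; nonlinear regression; SI = CC50/EC50.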

[10] = Selectivity index, ratio of CC50 for African green monkey Vero E6 cells to EC50 for inhibition of RNA-dependent RNA polymerase in CHIKV LS3 infected in African green monkey Vero E6 cells assessed as reduction in virus-induced cytopathic effect; assay type: toxicity, Vero C1008; conditions: read-out: Ratio CC50/EC50
Outline: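 Vero E6 cells (5000/well) were infected with CHIKV at MOI 0.005 in EMEM/25 mM HEPES/2% FCS containing compound. CPE was read by MTS at 96 hpi (A495, relative to uninfected). Uninfected cells were tested in parallel for CC50. Eight concentrations, quadruplicate; EC50 and CC50 by nonlinear regression; SI = CC50/EC50.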

[11] = system: Vero C1008; assay: as §1; assay type: cell-based; conditions: chlorocebus sabaeus, vero c1008, 72 h; outline: as §2
[12] = Selectivity index, ratio of CC50 for African green monkey Vero cells to EC50 for inhibition of RNA-dependent RNA polymerase in MERS-CoV EMC/2012 infected in African green monkey Vero cells assessed as reduction in virus-induced cytopathic effect; assay type: toxicity; conditions: read-out: Ratio CC50/EC50
[13] = system: Chikungunya virus; assay: Antiviral activity against CHIKV LS3 infected in African green monkey Vero E6 cells assessed as log reduction in viral titer measured after 30 hrs post infection by plaque assay; assay type: functional, Vero C1008
[14] = system: Middle East respiratory syndrome-related coronavirus; assay: Antiviral activity against MERS-CoV EMC/2012 infected in African green monkey Vero cells assessed as log reduction in virus titre at >0.3 uM measured after 48 hrs viral infection by plaque assay; assay type: functional
[15] = system: Zika virus; assay: Antiviral activity against ZIKV SL0612 infected in African green monkey Vero cells assessed as log reduction in viral titre up to 1.5 uM measured at 48 hrs post infection by plaque assay; assay type: functional
Outline: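 Vero E6 cells (7.5 × 10^4/well) adhered overnight in DMEM/8% FCS. ZIKV infection was at MOI 1 for 2 h at 37 °C in EMEM/2% FCS with compound (0–1.5 μM), followed by washing and 48 h in compound-containing medium. Supernatant titre was read by plaque assay on Vero CCL81. Duplicates in two independent experiments (n = 4).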

[16] = system: SARS-CoV; assay: Antiviral activity against SARS-CoV Frankfurt1 infected in African green monkey Vero E6 cells assessed as log reduction in viral titre at >0.3 uM measured at 48 hrs post infection by plaque assay; assay type: functional, Severe acute respiratory syndrome-related coronavirus, Frankfurt 1, Vero C1008
[17] = Partition coefficient, log P of the compound in liquid/aqueous phase by pH-metric method; assay type: physicochemical; conditions: octanol/water

Chain of Adenosylhomocysteinase (P23526 whole entry): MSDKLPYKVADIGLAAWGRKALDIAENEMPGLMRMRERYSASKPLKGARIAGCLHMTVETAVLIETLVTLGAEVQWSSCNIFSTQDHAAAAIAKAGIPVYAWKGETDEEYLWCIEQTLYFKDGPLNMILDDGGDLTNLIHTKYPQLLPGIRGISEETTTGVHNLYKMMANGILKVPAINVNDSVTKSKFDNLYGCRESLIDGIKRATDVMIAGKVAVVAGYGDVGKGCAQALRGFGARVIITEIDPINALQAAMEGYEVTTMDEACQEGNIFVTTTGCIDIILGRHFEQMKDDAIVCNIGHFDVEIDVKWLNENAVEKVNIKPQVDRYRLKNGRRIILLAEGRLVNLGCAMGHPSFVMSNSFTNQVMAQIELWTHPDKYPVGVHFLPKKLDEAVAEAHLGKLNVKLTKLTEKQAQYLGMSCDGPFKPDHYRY

Row | SMILES | IC50 [1] | EC50 [2] | CC50 [3] | EC50 [4] | CC50 at 72 h [5] | CC50 [6] | EC50 [7] | selectivity ratio [8] | selectivity ratio [9] | selectivity ratio [10] | CC50 [11] | selectivity ratio [12] | FC [13] | FC [14] | FC [15] | FC [16] | logP [17]
1 | CC(C)OC(=O)[C@H](C)N[P@](=O)(OC[C@@H]1[C@@H](O)[C@@H](O)[C@H](n2cnc3c(N)ncnc32)C1(F)F)Oc1ccccc1 | > 100 µM | 9.3 µM | > 50 µM | 6.8 µM | 12.5 to 25 µM | > 25 µM | 1.95 µM | > 3.7 | > 14.3 | > 6.4 | – | – | – | – | – | – | –
2 | Nc1ncnc2c1ncn2[C@H]1[C@H](O)[C@H](O)[C@@H](CO)[C@@H]1F | – | – | – | – | – | – | 0.53 µM | – | – | – | – | – | – | – | – | – | –
3 | O=c1ccn([C@H]2[C@H](O)[C@H](O)[C@@H](CO)C2(F)F)c(=O)[nH]1 | > 100 µM | > 50 µM | > 50 µM | > 100 µM | – | > 100 µM | > 100 µM | – | – | – | > 100 µM | – | – | – | – | – | –
4 | O=c1ccn([C@H]2[C@H](O)[C@H](O)[C@@H](CO)[C@@H]2F)c(=O)[nH]1 | > 100 µM | > 100 µM | > 100 µM | > 100 µM | – | > 100 µM | > 100 µM | – | – | – | – | – | – | – | – | – | –
5 | CNc1ncnc2c1ncn2[C@H]1[C@H](O)[C@H](O)[C@@H](CO)C1(F)F | 0.76 µM | > 50 µM | 12.5 µM | > 100 µM | – | > 100 µM | > 100 µM | – | – | – | > 100 µM | – | – | – | – | – | –
6 | CNc1ncnc2c1ncn2[C@H]1[C@H](O)[C@H](O)[C@@H](CO)[C@H]1F | 4.39 µM | > 50 µM | > 50 µM | > 100 µM | – | > 100 µM | > 100 µM | – | – | – | > 100 µM | – | – | – | – | – | –
7 | CC(C)OC(=O)[C@H](C)N[P@](=O)(OC[C@@H]1[C@@H](O)[C@@H](O)[C@H](n2ccc(=O)[nH]c2=O)[C@@H]1F)Oc1ccccc1 | > 100 µM | > 50 µM | > 50 µM | > 100 µM | – | > 100 µM | > 100 µM | – | – | – | > 100 µM | – | – | – | – | – | –
8 | Nc1ncnc2c1ncn2[C@H]1[C@H](O)[C@H](O)[C@@H](CO)C1(F)F | 1.06 µM | 0.2 µM | 3.2 µM | 0.5 µM | 1.25 to 5.9 µM | > 2.5 µM | 0.13 µM | 11.8 | > 9.6 | > 9.6 | – | 16 | >2 | 2.5 | 1 | 1.5 | 0.02
9 | O=c1ccn([C@H]2[C@H](O)[C@H](O)[C@@H](CO)[C@H]2F)c(=O)[nH]1 | > 100 µM | > 100 µM | – | > 100 µM | – | – | > 100 µM | – | – | – | > 100 µM | – | – | – | – | – | –
10 | Nc1ncnc2c1ncn2[C@@H]1C[C@H](CO)[C@@H](O)[C@H]1O [ARISTEROMYCIN] | – | > 50 µM | 2 µM | > 50 µM | 2.4 to 6.3 µM | 2.4 µM | 0.8 µM | – | – | – | – | – | – | – | – | – | –
11 | Nc1ncnc2c1ncn2[C@H]1[C@H](O)[C@H](O)[C@@H](CO)[C@H]1F | – | 0.2 µM | 0.6 µM | – | > 100 µM | – | > 100 µM | – | – | – | – | – | – | – | – | – | –
12 | CC(C)OC(=O)[C@H](C)N[P@](=O)(OC[C@@H]1[C@@H](O)[C@@H](O)[C@H](n2ccc(=O)[nH]c2=O)C1(F)F)Oc1ccccc1 | > 100 µM | > 50 µM | > 50 µM | > 100 µM | – | > 100 µM | > 100 µM | – | – | – | > 100 µM | – | – | – | – | – | –
13 | Nc1ccn([C@H]2[C@H](O)[C@H](O)[C@@H](CO)[C@H]2F)c(=O)n1 | > 100 µM | > 100 µM | > 100 µM | > 100 µM | – | > 100 µM | > 100 µM | – | – | – | > 100 µM | – | – | – | – | – | –
14 | Nc1ccn([C@H]2[C@H](O)[C@H](O)[C@@H](CO)C2(F)F)c(=O)n1 | > 100 µM | > 50 µM | > 50 µM | > 100 µM | – | > 100 µM | > 100 µM | – | – | – | > 100 µM | – | – | – | – | – | –
